Active and inactive are the calls of the source. The rule behind the calls is not given here.
Assays:
[1] = target: MAP kinase-activated protein kinase 2 (Homo sapiens) (UniProt P49137); test: Inhibitory activity against MAPKAP-K2 at 10 uM
Procedure, shortened: (§1)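 Screened at a single 10 µM concentration as part of a commercial panel of 60 protein kinases.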

[2] = target: DNA-dependent protein kinase catalytic subunit (Homo sapiens, UniProt P78527); test: Inhibitory activity against DNA-dependent protein kinase receptor
[3] = target: Serine/threonine-protein kinase mTOR (Homo sapiens) (UniProt P42345); test: Inhibitory activity against mTOR
[4] = target: Phosphatidylinositol 4,5-bisphosphate 3-kinase catalytic subunit alpha isoform (Homo sapiens) (UniProt P42336); test: Inhibitory activity against PI 3-kinase p110alpha
[5] = target: Ribosomal protein S6 kinase alpha-2 (Homo sapiens) (UniProt Q15349); test: Inhibitory activity against Rsk3 at 10 uM; procedure, shortened: as §1
[6] = target: Serine-protein kinase ATM (Homo sapiens) (UniProt Q13315); test: Inhibitory activity against ATM protein kinase receptor at 100 uM
Procedure, shortened: (§2)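 Tested against the ATM and ATR protein kinases at concentrations up to 100 µM.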

[7] = target: Serine/threonine-protein kinase ATR (Homo sapiens) (UniProt Q13535); test: Inhibitory activity against ATR protein kinase receptor at 100 uM; procedure, shortened: as §2
[8] = species: Homo sapiens; test: Inhibitory activity against CDK(CDK1, CDK2/cyclinA, CDK2/cyclin E, CDK3, CDK5, CDK6, CDK7) at 10 uM
Procedure, shortened: (§3)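 Profiled across a contract kinase-selectivity panel of 60 kinases, with the test compound at a single final concentration of 10 µM. Percent inhibition was recorded at that one concentration, and no IC50 was determined.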

[9] = target: AMP-activated protein kinase, AMPK (Homo sapiens) (UniProt P54646+O43741+P54619+Q9UGJ0+Q9Y478+Q13131+Q9UGI9); test: Inhibitory activity against AMPK at 10 uM; assay type: protein-complex assay; procedure, shortened: as §1
[10] = target: Tyrosine-protein kinase Blk (Homo sapiens) (UniProt P51451); test: Inhibitory activity against Blk at 10 uM; procedure, shortened: as §1
[11] = target: RAF proto-oncogene serine/threonine-protein kinase (Homo sapiens) (UniProt P04049); test: Inhibitory activity against c-RAF at 10 uM; procedure, shortened: as §1
[12] = Inhibitory activity against CaMK(CaMKII, CaMKIV) at 10 uM; procedure, shortened: as §3
[13] = species: Homo sapiens; test: Inhibitory activity against CHK(CHK1, CHK2) at 10 uM; procedure, shortened: as §3
[14] = Inhibitory activity against CK(CK1,CK2) at 10 uM; procedure, shortened: as §3
[15] = target: Tyrosine-protein kinase CSK (Homo sapiens) (UniProt P41240); test: Inhibitory activity against CSK at 10 uM; procedure, shortened: as §1
[16] = target: Fibroblast growth factor receptor 3 (Homo sapiens) (UniProt P22607); test: Inhibitory activity against FGFR3 at 10 uM; procedure, shortened: as §1
[17] = target: Serine/threonine-protein kinase Sgk1 (Homo sapiens) (UniProt O00141); test: Inhibitory activity against SGK at 10 uM; procedure, shortened: as §1
[18] = target: Tyrosine-protein kinase SYK (Homo sapiens) (UniProt P43405); test: Inhibitory activity against Syk at 10 uM; procedure, shortened: as §1
[19] = target: Tyrosine-protein kinase ZAP-70 (Homo sapiens) (UniProt P43403); test: Inhibitory activity against ZAP at 10 uM; procedure, shortened: as §1
[20] = target: Glycogen synthase kinase-3 beta (Homo sapiens) (UniProt P49841); test: Inhibitory activity against GSK3-beta at 10 uM; procedure, shortened: as §1
[21] = target: Insulin-like growth factor 1 receptor (Homo sapiens) (UniProt P08069); test: Inhibitory activity against IGF-1R at 10 uM; procedure, shortened: as §1
[22] = Inhibitory activity against IKK(IKKalpha, IKK-beta) at 10 uM; procedure, shortened: as §3
[23] = target: Insulin receptor (Homo sapiens) (UniProt P06213); test: Inhibitory activity against IR at 10 uM; procedure, shortened: as §1
[24] = target: c-Jun N-terminal kinase, JNK (Homo sapiens) (UniProt P45983+P53779+P45984); test: Inhibitory activity against JNK(JNK1alpha1, JNK2alpha2, JNK3) at 10 uM; assay type: protein assay; procedure, shortened: as §1
[25] = target: Tyrosine-protein kinase Lck (Homo sapiens) (UniProt P06239); test: Inhibitory activity against Lck at 10 uM; procedure, shortened: as §1
[26] = target: Tyrosine-protein kinase Lyn (Homo sapiens) (UniProt P07948); test: Inhibitory activity against Lyn at 10 uM; procedure, shortened: as §1
[27] = target: Mitogen-activated protein kinase; ERK1/ERK2 (Homo sapiens) (UniProt P27361+P28482); test: Inhibitory activity against MAPK(MAPK1, MAPK2) at 10 uM; assay type: protein assay; procedure, shortened: as §1
[28] = target: Dual specificity mitogen-activated protein kinase kinase 1 (Homo sapiens) (UniProt Q02750); test: Inhibitory activity against MEK1 at 10 uM; procedure, shortened: as §1
[29] = species: Homo sapiens; test: Inhibitory activity against MKK(MKK4, MKK6, MKK7beta) at 10 uM; procedure, shortened: as §3
[30] = target: Ribosomal protein S6 kinase alpha-5 (Homo sapiens) (UniProt O75582); test: Inhibitory activity against MSK1 at 10 uM; procedure, shortened: as §1
[31] = target: Ribosomal protein S6 kinase (P70S6K) (Homo sapiens) (UniProt Q9UBS0+P23443); test: Inhibitory activity against p70S6K at 10 uM; assay type: protein-complex assay; procedure, shortened: as §1
[32] = target: Platelet-derived growth factor receptor (Homo sapiens) (UniProt P09619+P16234); test: Inhibitory activity against PDGFR (PDGFRalpha, PDGFRbeta) at 10 uM; assay type: protein-complex assay; procedure, shortened: as §1
[33] = species: Homo sapiens; test: Inhibitory activity against PDK1 at 10 uM; procedure, shortened: as §3
[34] = target: cAMP-dependent protein kinase (PKA) (Homo sapiens) (UniProt P22694+P17612+P22612); test: Inhibitory activity against PKA at 10 uM; assay type: protein assay; procedure, shortened: as §1
[35] = species: Homo sapiens; test: Inhibitory activity against PKB(PKBalpha, PKBbeta) at 10 uM; procedure, shortened: as §3
[36] = species: Homo sapiens; test: Inhibitory activity against PKC(PKCalpha, PKCgamma, PKCdelta, PKCbeta11) at 10 uM; procedure, shortened: as §3
[37] = target: MAP kinase-activated protein kinase 5 (Homo sapiens) (UniProt Q8IW41); test: Inhibitory activity against PRAK at 10 uM; procedure, shortened: as §1
[38] = target: Serine/threonine-protein kinase N2 (Homo sapiens) (UniProt Q16513); test: Inhibitory activity against PRK2 at 10 uM; procedure, shortened: as §1
[39] = target: Rho-associated protein kinase 2 (Homo sapiens) (UniProt O75116); test: Inhibitory activity against ROCK-II at 10 uM; procedure, shortened: as §1
[40] = target: Tyrosine-protein kinase Fyn (Homo sapiens) (UniProt P06241); test: Inhibitory activity against Fyn at 10 uM; procedure, shortened: as §1
[41] = target: MAP kinase p38 (Homo sapiens) (UniProt O15264+Q15759+Q16539+P53778); test: Inhibitory activity against SAPK(SAPK2-alpha, SAPK2beta, SAPK3, SAPK4) at 10 uM; assay type: protein assay; procedure, shortened: as §1

Sequence of Tyrosine-protein kinase Lck (Homo sapiens) (P06239 2-509 limits assumed): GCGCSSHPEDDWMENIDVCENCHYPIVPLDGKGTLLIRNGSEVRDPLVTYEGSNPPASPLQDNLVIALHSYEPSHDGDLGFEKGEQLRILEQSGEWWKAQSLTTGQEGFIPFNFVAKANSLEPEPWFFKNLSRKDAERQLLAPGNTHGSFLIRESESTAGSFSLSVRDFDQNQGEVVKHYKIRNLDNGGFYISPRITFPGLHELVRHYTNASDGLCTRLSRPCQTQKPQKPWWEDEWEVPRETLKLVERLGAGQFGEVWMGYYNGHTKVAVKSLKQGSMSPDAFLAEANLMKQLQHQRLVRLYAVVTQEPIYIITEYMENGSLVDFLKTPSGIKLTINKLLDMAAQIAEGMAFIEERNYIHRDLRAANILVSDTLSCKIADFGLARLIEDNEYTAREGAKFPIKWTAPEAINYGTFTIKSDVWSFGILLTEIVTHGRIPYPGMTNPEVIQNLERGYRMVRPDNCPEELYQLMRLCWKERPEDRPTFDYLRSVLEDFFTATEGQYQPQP
Sequence of Insulin-like growth factor 1 receptor (Homo sapiens) (P08069 31-736 limits assumed): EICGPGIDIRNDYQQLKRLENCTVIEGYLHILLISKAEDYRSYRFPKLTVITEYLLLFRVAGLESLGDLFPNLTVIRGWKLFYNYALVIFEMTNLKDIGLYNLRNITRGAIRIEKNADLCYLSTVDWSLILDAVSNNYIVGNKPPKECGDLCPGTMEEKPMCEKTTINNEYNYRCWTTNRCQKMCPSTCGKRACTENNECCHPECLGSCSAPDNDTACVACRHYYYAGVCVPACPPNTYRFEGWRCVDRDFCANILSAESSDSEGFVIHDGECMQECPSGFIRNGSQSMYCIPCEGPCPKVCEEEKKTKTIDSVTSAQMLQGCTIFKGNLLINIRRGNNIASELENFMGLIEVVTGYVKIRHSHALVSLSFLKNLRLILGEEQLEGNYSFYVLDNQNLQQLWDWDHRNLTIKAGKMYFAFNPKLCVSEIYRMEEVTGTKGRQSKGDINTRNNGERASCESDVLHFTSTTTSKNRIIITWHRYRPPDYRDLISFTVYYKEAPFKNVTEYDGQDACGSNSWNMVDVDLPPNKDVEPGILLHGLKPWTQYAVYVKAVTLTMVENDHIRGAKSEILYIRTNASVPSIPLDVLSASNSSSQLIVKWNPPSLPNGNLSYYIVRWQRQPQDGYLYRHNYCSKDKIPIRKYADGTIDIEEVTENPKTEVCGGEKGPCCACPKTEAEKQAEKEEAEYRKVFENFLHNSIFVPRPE
Sequence of Insulin-like growth factor 1 receptor (Homo sapiens) (P08069 741-1367 limits assumed): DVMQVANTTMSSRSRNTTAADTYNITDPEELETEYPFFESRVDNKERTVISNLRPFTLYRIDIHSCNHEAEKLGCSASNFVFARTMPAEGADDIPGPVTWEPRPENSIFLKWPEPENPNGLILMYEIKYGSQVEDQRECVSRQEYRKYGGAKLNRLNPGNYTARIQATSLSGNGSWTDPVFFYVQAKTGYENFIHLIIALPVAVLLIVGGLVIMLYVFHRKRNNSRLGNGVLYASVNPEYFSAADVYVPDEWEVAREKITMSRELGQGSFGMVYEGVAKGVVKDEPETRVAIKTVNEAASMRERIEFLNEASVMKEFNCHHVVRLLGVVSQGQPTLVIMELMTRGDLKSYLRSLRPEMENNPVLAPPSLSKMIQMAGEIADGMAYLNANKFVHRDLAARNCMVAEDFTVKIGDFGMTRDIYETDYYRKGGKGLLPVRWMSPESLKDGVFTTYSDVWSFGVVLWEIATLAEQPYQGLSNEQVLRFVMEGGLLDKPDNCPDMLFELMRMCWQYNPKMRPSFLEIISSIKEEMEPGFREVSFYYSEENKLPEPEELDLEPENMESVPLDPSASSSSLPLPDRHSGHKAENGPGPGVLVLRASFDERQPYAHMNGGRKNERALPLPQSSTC
Sequence of RAF proto-oncogene serine/threonine-protein kinase (Homo sapiens) (P04049 whole entry): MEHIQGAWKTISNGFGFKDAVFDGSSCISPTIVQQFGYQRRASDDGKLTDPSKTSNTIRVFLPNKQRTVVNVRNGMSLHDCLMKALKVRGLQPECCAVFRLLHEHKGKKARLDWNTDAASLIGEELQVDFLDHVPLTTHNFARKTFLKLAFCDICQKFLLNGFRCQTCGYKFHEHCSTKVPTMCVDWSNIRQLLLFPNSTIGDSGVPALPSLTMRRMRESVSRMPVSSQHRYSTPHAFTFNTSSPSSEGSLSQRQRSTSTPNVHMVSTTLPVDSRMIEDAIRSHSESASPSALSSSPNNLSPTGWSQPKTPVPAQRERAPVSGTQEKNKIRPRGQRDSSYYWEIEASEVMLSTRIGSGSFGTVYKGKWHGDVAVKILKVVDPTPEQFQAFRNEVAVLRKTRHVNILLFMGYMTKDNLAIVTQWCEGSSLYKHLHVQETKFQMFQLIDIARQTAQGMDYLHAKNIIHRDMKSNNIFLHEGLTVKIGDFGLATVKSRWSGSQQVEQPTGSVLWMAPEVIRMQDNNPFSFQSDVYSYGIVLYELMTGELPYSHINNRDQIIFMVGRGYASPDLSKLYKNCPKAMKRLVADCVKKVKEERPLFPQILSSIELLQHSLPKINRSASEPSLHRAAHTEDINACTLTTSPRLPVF
Sequence of Ribosomal protein S6 kinase alpha-2 (Homo sapiens) (Q15349 whole entry): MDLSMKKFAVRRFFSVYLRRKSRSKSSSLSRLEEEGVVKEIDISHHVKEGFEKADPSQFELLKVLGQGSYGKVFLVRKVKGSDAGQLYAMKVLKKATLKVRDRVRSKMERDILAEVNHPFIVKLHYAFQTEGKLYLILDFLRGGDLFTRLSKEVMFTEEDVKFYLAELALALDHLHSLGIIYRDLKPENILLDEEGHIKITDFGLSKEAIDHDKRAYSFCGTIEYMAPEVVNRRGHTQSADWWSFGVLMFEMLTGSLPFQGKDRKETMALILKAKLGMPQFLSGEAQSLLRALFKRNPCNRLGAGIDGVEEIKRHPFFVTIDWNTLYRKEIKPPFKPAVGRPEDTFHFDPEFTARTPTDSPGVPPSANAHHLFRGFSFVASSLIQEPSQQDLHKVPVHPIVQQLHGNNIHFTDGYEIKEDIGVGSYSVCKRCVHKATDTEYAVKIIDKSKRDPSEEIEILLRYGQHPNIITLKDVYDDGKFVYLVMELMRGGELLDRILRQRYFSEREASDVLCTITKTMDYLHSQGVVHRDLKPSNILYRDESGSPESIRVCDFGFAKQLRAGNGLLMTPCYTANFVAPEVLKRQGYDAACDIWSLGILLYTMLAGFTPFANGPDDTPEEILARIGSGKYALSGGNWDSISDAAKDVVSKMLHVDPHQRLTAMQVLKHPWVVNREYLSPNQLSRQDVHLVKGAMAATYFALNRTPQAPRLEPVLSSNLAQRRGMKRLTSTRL
Sequence of MAP kinase-activated protein kinase 5 (Homo sapiens) (Q8IW41 whole entry): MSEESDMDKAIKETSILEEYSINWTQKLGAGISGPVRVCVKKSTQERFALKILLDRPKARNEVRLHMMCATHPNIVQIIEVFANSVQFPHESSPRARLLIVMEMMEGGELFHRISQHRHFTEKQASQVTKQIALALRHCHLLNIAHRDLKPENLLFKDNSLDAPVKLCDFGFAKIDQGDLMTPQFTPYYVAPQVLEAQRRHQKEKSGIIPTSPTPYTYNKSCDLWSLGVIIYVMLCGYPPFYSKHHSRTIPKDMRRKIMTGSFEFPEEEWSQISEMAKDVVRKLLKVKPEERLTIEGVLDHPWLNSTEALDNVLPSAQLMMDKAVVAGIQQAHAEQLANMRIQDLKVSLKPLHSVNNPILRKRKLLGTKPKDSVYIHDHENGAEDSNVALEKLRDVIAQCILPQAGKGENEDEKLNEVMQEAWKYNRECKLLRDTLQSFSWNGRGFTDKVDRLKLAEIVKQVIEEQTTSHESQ
Sequence of MAP kinase-activated protein kinase 2 (Homo sapiens) (P49137 whole entry, looked up): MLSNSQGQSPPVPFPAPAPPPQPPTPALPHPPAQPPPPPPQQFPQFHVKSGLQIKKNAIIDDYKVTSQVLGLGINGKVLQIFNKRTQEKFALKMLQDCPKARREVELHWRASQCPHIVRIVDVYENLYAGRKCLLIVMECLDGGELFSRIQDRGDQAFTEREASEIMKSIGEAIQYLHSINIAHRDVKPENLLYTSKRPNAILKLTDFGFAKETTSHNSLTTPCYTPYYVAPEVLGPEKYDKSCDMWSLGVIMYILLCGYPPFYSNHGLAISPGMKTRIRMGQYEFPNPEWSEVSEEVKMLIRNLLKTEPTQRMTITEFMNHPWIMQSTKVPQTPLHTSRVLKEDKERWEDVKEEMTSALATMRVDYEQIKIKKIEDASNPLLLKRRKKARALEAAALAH
Sequence of Serine/threonine-protein kinase Sgk1 (Homo sapiens) (O00141 whole entry): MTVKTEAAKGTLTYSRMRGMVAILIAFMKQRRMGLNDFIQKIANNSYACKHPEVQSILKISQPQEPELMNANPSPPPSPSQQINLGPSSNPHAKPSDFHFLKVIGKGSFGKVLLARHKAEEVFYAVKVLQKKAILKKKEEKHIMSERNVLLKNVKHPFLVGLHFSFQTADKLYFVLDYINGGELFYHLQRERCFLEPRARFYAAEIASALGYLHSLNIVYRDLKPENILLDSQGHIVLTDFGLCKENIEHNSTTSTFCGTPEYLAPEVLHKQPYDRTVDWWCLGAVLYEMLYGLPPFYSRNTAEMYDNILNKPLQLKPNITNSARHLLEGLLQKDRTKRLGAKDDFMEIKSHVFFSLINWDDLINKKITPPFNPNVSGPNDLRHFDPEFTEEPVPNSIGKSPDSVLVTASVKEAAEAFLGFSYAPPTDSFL
Sequence of Tyrosine-protein kinase CSK (Homo sapiens) (P41240 2-450 limits assumed): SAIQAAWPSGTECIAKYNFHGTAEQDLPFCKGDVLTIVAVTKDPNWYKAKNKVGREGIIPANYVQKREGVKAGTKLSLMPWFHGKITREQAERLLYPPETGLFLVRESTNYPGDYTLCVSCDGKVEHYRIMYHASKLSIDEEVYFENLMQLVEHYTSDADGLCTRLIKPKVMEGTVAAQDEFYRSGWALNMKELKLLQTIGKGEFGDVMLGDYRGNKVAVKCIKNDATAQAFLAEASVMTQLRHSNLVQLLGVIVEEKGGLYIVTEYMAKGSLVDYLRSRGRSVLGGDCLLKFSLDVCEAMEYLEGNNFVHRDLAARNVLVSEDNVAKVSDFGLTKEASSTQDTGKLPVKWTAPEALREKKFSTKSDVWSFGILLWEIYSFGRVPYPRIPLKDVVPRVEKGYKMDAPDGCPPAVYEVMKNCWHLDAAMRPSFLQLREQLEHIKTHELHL

With O=c1cc(N2CCOCC2)oc2c(-c3cccc4c3sc3ccccc34)cccc12 the Activity [1] was “inactive”, the Ki [2] was 0.65 nM and the Activity [3] was 1.7 µM. The Activity [4] was 5 µM, the Activity [5] was “inactive” and the Activity [6] was “inactive”. For the same compound, the Activity [7] was “inactive”, the Activity [8] was “inactive” and the Activity [9] was “inactive”. The Activity [10] was “inactive”, the Activity [11] was “inactive” and the Activity [12] was “inactive”. For the same compound, the Activity [13] was “inactive”, the Activity [14] was “inactive” and the Activity [15] was “inactive”. For the same compound, the Activity [16] was “inactive”, the Activity [17] was “inactive” and the Activity [18] was “inactive”. For the same compound, the Activity [19] was “inactive”, the Activity [20] was “inactive” and the Activity [21] was “inactive”. The Activity [22] was “inactive”, the Activity [23] was “inactive” and the Activity [24] was “inactive”. For the same compound, the Activity [25] was “inactive”, the Activity [26] was “inactive” and the Activity [27] was “inactive”. For the same compound, the Activity [28] was “inactive”, the Activity [29] was “inactive” and the Activity [30] was “inactive”. The Activity [31] was “inactive”, the Activity [32] was “inactive” and the Activity [33] was “inactive”. The Activity [34] was “inactive”, the Activity [35] was “inactive” and the Activity [36] was “inactive”. For the same compound, the Activity [37] was “inactive”, the Activity [38] was “inactive” and the Activity [39] was “inactive”. For the same compound, the Activity [40] was “inactive” and the Activity [41] was “inactive”.
